Experimental data as given in ChEMBL document CHEMBL1133729, “Design, synthesis, and structure-activity relationships of phthalimide-phenylpiperazines: a novel series of potent and selective alpha(1)(a)-adrenergic receptor antagonists” (J Med Chem, 2000).

What was measured:
[1] = molecular target: D(2) dopamine receptor (Homo sapiens, UniProt P14416); assay: Compound at 1 uM was tested for the inhibition of radioligand [3H]spiperone binding to recombinant human Dopamine receptor D2S
How it was run: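 Human D2S in CHO membranes; [3H]spiperone, 37 °C for 120 min in 50 mM Tris-HCl, 150 mM NaCl, 5 mM EDTA, pH 7.4; 10 μM haloperidol for nonspecific binding. Percent inhibition at 1 μM, duplicate; filtration, scintillation counting.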

[2] = molecular target: T1, Alpha-2C adrenergic receptor (Homo sapiens) (UniProt P18825); assay: Compound at 1 uM was tested for the inhibition of radioligand [3H]MK-912 binding to recombinant human alpha-2C adrenergic receptor
T1 sequence (whole entry): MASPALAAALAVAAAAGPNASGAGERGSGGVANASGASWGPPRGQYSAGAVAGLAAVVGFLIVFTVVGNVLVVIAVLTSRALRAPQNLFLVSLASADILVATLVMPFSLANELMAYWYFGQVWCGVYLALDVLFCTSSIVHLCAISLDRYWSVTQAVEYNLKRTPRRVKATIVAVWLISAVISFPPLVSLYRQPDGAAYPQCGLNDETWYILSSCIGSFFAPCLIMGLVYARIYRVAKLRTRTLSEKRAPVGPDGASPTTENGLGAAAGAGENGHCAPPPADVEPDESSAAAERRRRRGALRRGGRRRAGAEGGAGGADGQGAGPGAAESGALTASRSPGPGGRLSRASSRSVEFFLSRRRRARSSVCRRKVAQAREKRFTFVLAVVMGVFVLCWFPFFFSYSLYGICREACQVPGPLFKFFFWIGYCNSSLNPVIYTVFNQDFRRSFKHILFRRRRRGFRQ
How it was run: (§1)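 Recombinant human α2a or α2c receptors in CHO cell membranes; [3H]MK912, 60 min at 25 °C in 50 mM Tris-HCl, 150 mM NaCl, 5 mM EDTA, pH 7.4; WB4101 (10 μM) for nonspecific binding. Percent inhibition at 1 μM in duplicate; filtration, scintillation counting.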

[3] = molecular target: T2, D(4) dopamine receptor (Homo sapiens) (UniProt P21917); assay: Compound at 1 uM was tested for the inhibition of radioligand [3H]spiperone binding to recombinant human Dopamine receptor D4.7
T2 sequence (whole entry): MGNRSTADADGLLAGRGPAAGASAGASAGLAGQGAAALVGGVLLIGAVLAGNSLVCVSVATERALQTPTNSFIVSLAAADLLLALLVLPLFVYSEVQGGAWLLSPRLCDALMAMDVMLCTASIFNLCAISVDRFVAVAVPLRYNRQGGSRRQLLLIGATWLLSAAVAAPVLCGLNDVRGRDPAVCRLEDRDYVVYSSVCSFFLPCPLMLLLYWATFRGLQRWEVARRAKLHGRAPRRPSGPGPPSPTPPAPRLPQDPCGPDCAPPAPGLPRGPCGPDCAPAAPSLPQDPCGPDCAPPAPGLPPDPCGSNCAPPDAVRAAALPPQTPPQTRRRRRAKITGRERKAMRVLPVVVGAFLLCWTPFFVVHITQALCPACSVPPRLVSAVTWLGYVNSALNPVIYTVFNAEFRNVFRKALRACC
How it was run: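 Recombinant human D4.7 in CHO cell membranes; [3H]spiperone for 120 min at 25 °C, pH 7.4 Tris-HCl/NaCl/EDTA; haloperidol (10 μM) for nonspecific binding. Compound at 1 μM, percent inhibition determined in duplicate; filtration, scintillation counting.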

[4] = molecular target: T3, Alpha-2A adrenergic receptor (Homo sapiens) (UniProt P08913); assay: Compound at 1 uM was tested for the inhibition of radioligand [3H]MK-912 binding to recombinant human alpha-2A adrenergic receptor; how it was run: as §1
T3 sequence (whole entry): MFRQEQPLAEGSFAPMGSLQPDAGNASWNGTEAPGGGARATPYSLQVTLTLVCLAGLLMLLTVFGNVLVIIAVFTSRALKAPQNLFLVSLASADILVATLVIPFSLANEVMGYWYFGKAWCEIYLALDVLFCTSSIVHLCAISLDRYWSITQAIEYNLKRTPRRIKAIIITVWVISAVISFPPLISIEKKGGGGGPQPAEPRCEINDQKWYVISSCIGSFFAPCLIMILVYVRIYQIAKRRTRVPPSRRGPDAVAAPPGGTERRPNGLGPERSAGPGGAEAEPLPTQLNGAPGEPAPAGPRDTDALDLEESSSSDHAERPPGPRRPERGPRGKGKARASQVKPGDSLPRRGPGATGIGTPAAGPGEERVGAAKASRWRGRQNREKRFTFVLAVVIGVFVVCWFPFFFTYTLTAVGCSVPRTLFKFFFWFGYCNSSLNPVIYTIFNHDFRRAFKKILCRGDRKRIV

[5] = molecular target: T4, Alpha-1A adrenergic receptor (Homo sapiens, UniProt P35348); assay: Binding affinity towards cloned human alpha-1A adrenergic receptor was determined using [125]-HEAT as radioligand
T4 sequence (P35348 whole entry): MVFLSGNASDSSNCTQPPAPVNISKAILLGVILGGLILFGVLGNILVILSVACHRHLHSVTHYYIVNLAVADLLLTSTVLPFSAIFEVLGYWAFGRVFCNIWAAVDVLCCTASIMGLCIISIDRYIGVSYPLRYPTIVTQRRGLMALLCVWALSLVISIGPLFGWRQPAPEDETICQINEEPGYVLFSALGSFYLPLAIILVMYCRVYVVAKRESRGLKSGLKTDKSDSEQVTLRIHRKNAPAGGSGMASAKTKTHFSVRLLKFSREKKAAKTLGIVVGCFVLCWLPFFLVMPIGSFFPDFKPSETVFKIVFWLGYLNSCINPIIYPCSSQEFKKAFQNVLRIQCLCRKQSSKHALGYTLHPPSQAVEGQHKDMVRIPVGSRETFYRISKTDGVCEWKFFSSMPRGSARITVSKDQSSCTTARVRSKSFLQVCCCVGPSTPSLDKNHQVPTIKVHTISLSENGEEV

[6] = molecular target: T5, 5-hydroxytryptamine receptor 1A (Homo sapiens) (UniProt P08908); assay: Compound at 1 uM was tested for the inhibition of radioligand [3H]8-OH-DPAT binding to recombinant human 5-hydroxytryptamine 1A receptor
T5 sequence (whole entry): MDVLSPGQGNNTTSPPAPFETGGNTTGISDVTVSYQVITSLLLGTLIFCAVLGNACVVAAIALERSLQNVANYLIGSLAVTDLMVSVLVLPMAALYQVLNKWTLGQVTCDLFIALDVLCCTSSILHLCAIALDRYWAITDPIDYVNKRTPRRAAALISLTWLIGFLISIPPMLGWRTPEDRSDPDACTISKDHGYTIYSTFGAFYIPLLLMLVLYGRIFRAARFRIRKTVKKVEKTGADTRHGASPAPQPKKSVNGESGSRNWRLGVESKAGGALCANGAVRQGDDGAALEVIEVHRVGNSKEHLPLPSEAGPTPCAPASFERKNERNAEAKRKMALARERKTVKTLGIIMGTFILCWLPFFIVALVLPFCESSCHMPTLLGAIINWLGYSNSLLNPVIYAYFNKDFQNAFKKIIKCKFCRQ

Sequence of D(2) dopamine receptor (P14416 whole entry): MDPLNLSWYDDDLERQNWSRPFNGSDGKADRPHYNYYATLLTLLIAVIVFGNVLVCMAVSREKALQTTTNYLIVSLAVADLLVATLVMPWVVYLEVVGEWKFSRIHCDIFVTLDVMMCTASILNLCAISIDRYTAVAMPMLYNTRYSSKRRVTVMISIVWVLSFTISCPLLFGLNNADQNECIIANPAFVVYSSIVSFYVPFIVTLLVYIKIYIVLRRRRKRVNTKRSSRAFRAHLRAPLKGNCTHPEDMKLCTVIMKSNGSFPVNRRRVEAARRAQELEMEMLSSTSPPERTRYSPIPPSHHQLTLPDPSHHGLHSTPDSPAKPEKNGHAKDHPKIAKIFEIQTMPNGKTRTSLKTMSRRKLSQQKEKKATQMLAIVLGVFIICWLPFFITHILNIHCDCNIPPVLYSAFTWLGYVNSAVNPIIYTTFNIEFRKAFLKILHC

SMILES | inhibition [1] | inhibition [2] | inhibition [3] | inhibition [4] | Ki [5] | inhibition [6]
CC(C)Oc1ccccc1N1CCN(C[C@@H](O)CNC(=O)c2ccc3c(c2)C(=O)N(c2ccc(N(C)C)cc2)C3=O)CC1 | 71% | 11% | 50% | 18% | 0.33 nM | 92%
CCOc1ccccc1OCCN[C@H](C)Cc1ccc(OC)c(S(N)(=O)=O)c1 [TAMSULOSIN] | 73% | 41% | 21% | 82% | – | 115%
CC(C)Oc1ccccc1N1CCN(CCCNC(=O)c2ccc3c(c2)C(=O)N(c2cccc(F)c2)C3=O)CC1 | 90% | 86% | 69% | 78% | 0.41 nM | 95%
CC(C)Oc1ccccc1N1CCN(C[C@@H](O)CNC(=O)c2ccc3c(c2)C(=O)N(c2cccc(F)c2)C3=O)CC1 | 51% | 8% | 43% | 29% | 1.02 nM | 98%

Continued by falling Ki [5], values first:

inhibition [1] | inhibition [2] | inhibition [3] | inhibition [4] | Ki [5] | inhibition [6] | SMILES
70% | 14% | – | 19% | 0.29 nM | 92% | Cc1ccc(N2C(=O)c3ccc(C(=O)NC[C@H](O)CN4CCN(c5ccccc5OC(C)C)CC4)cc3C2=O)cc1
94% | 83% | 20% | 87% | 0.16 nM | 90% | Cc1ccc(N2C(=O)c3ccc(C(=O)NCCCN4CCN(c5ccccc5OC(C)C)CC4)cc3C2=O)cc1
87% | 76% | 32% | 80% | 0.11 nM | 104% | COc1ccc(N2C(=O)c3ccc(C(=O)NCCCN4CCN(c5ccccc5OC(C)C)CC4)cc3C2=O)cc1
